Laboratory results taken from ChEMBL document CHEMBL5321243, “The Cytotoxic Cardiac Glycoside (-)-Cryptanoside A from the Stems of Cryptolepis dubia and Its Molecular Targets” (J Nat Prod, 2023).
The source made the active and inactive calls. The rule behind the calls is not given here.

Assays:
HT-29 = assay: Cytotoxicity against human HT-29 cells incubated for 72 hrs by Cell titer blue assay; type: functional, cell-based; details: HT-29, 72 h
Outline: (§1)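 Cells grown in RPMI 1640 with 10% FBS, penicillin and streptomycin at 37 °C, 5% CO₂; 5,000 log-phase cells per well seeded, left overnight, then exposed 72 h to serial dilutions from DMSO (DMSO vehicle; paclitaxel positive control). Viability read by CellTiter-Blue absorbance; IC50 relative to vehicle by nonlinear regression; triplicate, three independent experiments.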

OVCAR-5 = assay: Cytotoxicity against human OVCAR-5 cells incubated for 72 hrs by Cell titer blue assay; type: functional, cell-based; details: OVCAR-5, 72 h; outline: as §1
OVCAR-3 = assay: Cytotoxicity against human OVCAR-3 cells incubated for 72 hrs by Cell titer blue assay; type: functional, cell-based; details: OVCAR-3, 72 h; outline: as §1
MDA-MB-231 [1] = assay: Effect on NF-kappaB p52 expression in human MDA-MB-231 cells at 1 to 10 uM incubated for 72 hrs by Western blot analysis; type: functional, cell-based; details: dose 1-10 µM
Outline: (§2)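 MDA-MB-231 cells in DMEM with 10% FBS, penicillin and streptomycin; 5,000 cells per well seeded, left overnight, then exposed to 1.0, 5.0 or 10.0 µM (from DMSO) for 72 h at 37 °C. Surviving cells lysed in RIPA with 1 mM EDTA and protease inhibitors; equal protein (BCA) immunoblotted, signals normalized to β-actin; three independent experiments, t test versus control.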

MDA-MB-231 [2] = assay: Upregulation of p-Akt expression in human MDA-MB-231 cells at 0.48 uM incubated for 5 hrs by Western blot analysis; type: functional, cell-based
Outline: (§3)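 MDA-MB-231 cells in DMEM with 10% FBS and antibiotics, seeded overnight, then exposed to 0.5 µM or 0.48 µM (from DMSO) for 5 h at 37 °C. Cells washed in cold PBS, lysed in RIPA with EDTA and protease inhibitors; equal protein immunoblotted for p-Akt or NF-κB p50, normalized to β-actin; n = 3, t test versus control.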

MDA-MB-231 [3] = assay: Effect on PI3K expression in human MDA-MB-231 cells at 1 to 10 uM incubated for 72 hrs by Western blot analysis; type: functional, cell-based; details: dose 1-10 µM; outline: as §2
MDA-MB-231 [4] = assay: Downregulation of NF kappaB p50 expression in human MDA-MB-231 cells at 1 to 10 uM incubated for 72 hrs by Western blot analysis; details: dose 1-10 µM
MDA-MB-231 [5] = assay: Upregulation of NF kappaB p65 expression in human MDA-MB-231 cells at 1 to 10 uM incubated for 72 hrs by Western blot analysis; type: functional, cell-based; details: dose 1-10 µM; outline: as §2
MDA-MB-231 [6] = assay: Upregulation of Akt expression in human MDA-MB-231 cells at 1 to 10 uM incubated for 72 hrs by Western blot analysis; type: functional, cell-based; details: dose 1-10 µM; outline: as §2
MDA-MB-231 [7] = assay: Downregulation of NF-kappaB p50 expression in human MDA-MB-231 cells at 0.48 uM incubated for 5 hrs by Western blot analysis; type: functional, cell-based; outline: as §3
MDA-MB-435 = assay: Cytotoxicity against human MDA-MB-435 cells incubated for 72 hrs by Cell titer blue assay; type: functional, cell-based; details: MDA-MB-435, 72 h; outline: as §1
MDA-MB-231 [8] = assay: Cytotoxicity against human MDA-MB-231 cells incubated for 72 hrs by Cell titer blue assay; type: functional, cell-based; details: MDA-MB-231, 72 h; outline: as §1
MDA-MB-231 [9] = assay: Upregulation of p-Akt expression in human MDA-MB-231 cells at 0.5 uM incubated for 5 hrs by Western blot analysis; type: functional, cell-based; outline: as §3
[10] = target: Sodium/potassium-transporting ATPase (Sus scrofa); assay: Inhibition of NA+/K+ ATPase (porcine cerebral cortex) activity incubated for 15 mins in presence of ATP by ADP-Glo assay
MDA-MB-231 [11] = assay: Downregulation of NF-kappaB p50 expression in human MDA-MB-231 cells at 0.5 uM incubated for 5 hrs by Western blot analysis; type: functional, cell-based; outline: as §3
[12] = Cytotoxicity against human FT194 cells incubated for 72 hrs by Cell titer blue assay; type: functional, cell-based; details: FT194, 72 h; outline: as §1
MDA-MB-231 [13] = assay: Downregulation of NF kappaB p52 expression in human MDA-MB-231 cells at 5 to 10 uM incubated for 72 hrs by Western blot analysis; type: functional, cell-based; details: dose 5-10 µM; outline: as §2

| IC50 [10] | SMILES | IC50 (HT-29) | IC50 (OVCAR-5) | IC50 (OVCAR-3) | Activity (MDA-MB-231 [1]) | Activity (MDA-MB-231 [2]) | Activity (MDA-MB-231 [3]) | Activity (MDA-MB-231 [4]) | Activity (MDA-MB-231 [5]) | Activity (MDA-MB-231 [6]) | Activity (MDA-MB-231 [7]) | IC50 (MDA-MB-435) | IC50 (MDA-MB-231 [8]) | Activity (MDA-MB-231 [9]) | Activity (MDA-MB-231 [11]) | IC50 [12] | Activity (MDA-MB-231 [13]) |
| --- | --- | --- | --- | --- | --- | --- | --- | --- | --- | --- | --- | --- | --- | --- | --- | --- | --- |
| – | CC(=O)O[C@H]1C(=O)[C@@]2(C)[C@H]([C@H](OC(=O)c3ccccc3)[C@]3(O)C[C@H](OC(=O)[C@H](O)[C@@H](NC(=O)c4ccccc4)c4ccccc4)C(C)=C1C3(C)C)[C@]1(OC(C)=O)CO[C@@H]1C[C@@H]2O [PACLITAXEL] | 3400 nM | 7300 nM | 4.9 nM | – | – | – | – | – | – | – | – | – | – | – | – | – |
| – | C[C@H]1O[C@@H](O[C@H]2[C@@H](O)C[C@H](O[C@H]3[C@@H](O)C[C@H](O[C@H]4CC[C@@]5(C)[C@H](CC[C@@H]6[C@@H]5C[C@@H](O)[C@]5(C)[C@@H](C7=CC(=O)OC7)CC[C@]65O)C4)O[C@@H]3C)O[C@@H]2C)C[C@H](O)[C@@H]1O | – | – | – | inactive | Active | inactive | Active | Active | Active | inactive | – | – | – | – | – | – |
| 1200 nM | CO[C@H]1C[C@H](O[C@H]2CC[C@]3(C)C4[C@H](O)C(=O)[C@]5(C)[C@@H](C6=CC(=O)OC6)CC[C@]5(O)[C@@]45O[C@H]5C[C@@H]3C2)O[C@@H](C)[C@@H]1O (stereo not given in full) | 220 nM | 440 nM | 140 nM | inactive | – | inactive | Active | Active | Active | – | 200 nM | 500 nM | Active | inactive | 1100 nM | Active |
